As usually defined, the logD is the decadic logarithm of the distribution of all forms, ionised or not, between an organic phase and buffer at a given pH. A higher logD goes with a more lipophilic compound. What is called AUC(0-t) is exposure summed from dosing to a finite time, without extrapolation to infinity.

SMILES strings stand for the structures.

Series [1] can be described thus: 1-octanol-phosphate buffer distribution coefficient, log D of the compound at 1 uM after 2 hrs by shake flask method at pH 7.4. Type of series: physicochemical. In outline:
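Phosphate buffer (0.1 M, pH 7.4) and 1-octanol were mutually pre-saturated. Analyte at 1 μM in buffer was overlaid with octanol at two volume ratios chosen by lipophilicity class, three wells per ratio. Plates were shaken 2 h at 25 °C and centrifuged, and the aqueous phase was quantified by LC-MS. Results were accepted if the two ratio means agreed within 0.1 unit.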

A short description of series [2]: AUC (0 to 24 hrs) in C3H/HeN mouse plasma at 5 mg/kg, iv administered as single dose. Type of series: ADME, organism-based. More on the design: time < 24 hr, dose 5 mg/kg, route intravenous. The essentials: (§1)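 Female C3H/HeN mice (19–25 g) received a single tail-vein iv dose in 100 μL PBS. Blood and urine (10 μL) were sampled at 6 and 30 min and at 1, 2, 4, 6 and 8 h. Samples were methanol-precipitated, centrifuged and quantified by LC-MS. n = 4.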

Series [3] is described as follows: AUC (0 to 24 hrs) in C3H/HeN mouse plasma at 0.05 mg/kg, iv administered as single dose. Type of series: ADME, organism-based. More on the design: time < 24 hr, dose 0.05 mg/kg, route intravenous. The essentials:
as §1

Series [4] in a line: AUC (0 to 24 hrs) in C3H/HeN mouse urine at 0.05 mg/kg, iv administered as single dose. More on the design: time < 24 hr, dose 0.05 mg/kg, route intravenous. Type of series: ADME, organism-based. The essentials: as §1
Series [5] can be described thus: AUC (0 to 24 hrs) in C3H/HeN mouse plasma at 25 mg/kg, iv administered as single dose. Type of series: ADME, organism-based. More on the design: time < 24 hr, dose 25 mg/kg, route intravenous. The essentials: as §1
Series [6] is described as follows: AUC (0 to 24 hrs) in C3H/HeN mouse urine at 25 mg/kg, iv administered as single dose. Type of series: ADME, organism-based. More on the design: time < 24 hr, dose 25 mg/kg, route intravenous. The essentials:
as §1

Series [7] can be described thus: AUC (0 to 24 hrs) in C3H/HeN mouse plasma at 1 mg/kg, iv administered as single dose. Type of series: ADME, organism-based. More on the design: time < 24 hr, dose 1 mg/kg, route intravenous. The essentials: as §1
Series [8] is described as follows: AUC (0 to 24 hrs) in C3H/HeN mouse urine at 1 mg/kg, iv administered as single dose. Type of series: ADME, organism-based. More on the design: time < 24 hr, dose 1 mg/kg, route intravenous. The essentials: as §1

As for `OC[C@H]1O[C@H](Oc2ccc(-n3ccc4cc(Cl)cnc43)cc2Cl)[C@@H](O)[C@@H](O)[C@@H]1O`, the logD at 2 h, 1 µM in series [1] came to 3.4.

Molecule `CS(=O)(=O)Nc1ccc2c(ccn2-c2ccc(O[C@H]3O[C@H](CO)[C@@H](O)[C@H](O)[C@@H]3O)c(Cl)c2)c1` displayed a logD at 2 h, 1 µM in series [1] of 1.8.

The molecule `O=C(O)c1ccc(-c2ccc(O[C@H]3O[C@H](CO)[C@@H](O)[C@H](O)[C@@H]3O)c(Cl)c2)cc1` yielded a pH-dependent lipophilicity (logD) at 2 h, 1 µM in series [1] of -0.8.

Consider `O=[N+]([O-])c1ccc2c(ccn2-c2ccc(O[C@H]3O[C@H](CO)[C@@H](O)[C@H](O)[C@@H]3O)c(Cl)c2)c1`, for which, in series [1], the logD at 2 h, 1 µM came to 1.8. This molecule yielded an AUC(0-t) at 24 h in series [2] of 2300 ng·h/mL.

`O=C(O)c1ccc2c(ccn2-c2ccc(O[C@H]3O[C@H](CO)[C@@H](O)[C@H](O)[C@@H]3O)c(Cl)c2)c1` returned a logD at 2 h, 1 µM in series [1] of 1.1.

The molecule `OC[C@H]1O[C@H](Oc2ccc(-n3ccc4ccccc43)cc2F)[C@@H](O)[C@@H](O)[C@@H]1O` had a logD at 2 h, 1 µM in series [1] of 2.4.

On to `Cn1cnc2cc(-c3ccc(O[C@H]4O[C@H](CO)[C@@H](O)[C@H](O)[C@@H]4O)c(Cl)c3)cnc21`, for which the logD at 2 h, 1 µM in series [1] turned out to be 1.3.

In series [1], `OC[C@H]1O[C@H](Oc2ccc(N3CCc4ccccc43)cc2)[C@@H](O)[C@@H](O)[C@@H]1O` returned a logD at 2 h, 1 µM of 2.3.

For the molecule `OC[C@H]1O[C@H](Oc2ccc(N3CCc4ccccc43)cc2Cl)[C@@H](O)[C@@H](O)[C@@H]1O`, the logD at 2 h, 1 µM in series [1] was determined as 2.8.

Molecule `O=[N+]([O-])c1ccc2c(c1)CCN2c1ccc(O[C@H]2O[C@H](CO)[C@@H](O)[C@H](O)[C@@H]2O)c(Cl)c1` returned a logD at 2 h, 1 µM in series [1] of 1.9. For the same molecule, the AUC(0-t) at 24 h in series [3] worked out at 3500 ng·h/mL; in series [4] it was 33400 ng·h/mL.

Turning to `COc1ccc2c(ccn2-c2ccc(O[C@H]3O[C@H](CO)[C@@H](O)[C@H](O)[C@@H]3O)c(Cl)c2)c1`, in series [1], the logD at 2 h, 1 µM turned out to be 3.

`OC[C@H]1O[C@H](Oc2ccc(-c3cnc4[nH]ccc4c3)cc2Cl)[C@@H](O)[C@@H](O)[C@@H]1O` registered a logD at 2 h, 1 µM in series [1] of 3.2.

In series [1], `OC[C@H]1O[C@H](Oc2ccc(-n3ccc4ccccc43)cc2Cl)[C@@H](O)[C@@H](O)[C@@H]1O` gave a log distribution coefficient (logD) at 2 h, 1 µM of 1.8. The results for the AUC(0-t) at 24 h in series [5] and in series [6] were 8200 ng·h/mL and 19300 ng·h/mL, respectively.

The molecule `COC(=O)c1ccc2c(ccn2-c2ccc(O[C@H]3O[C@H](CO)[C@@H](O)[C@H](O)[C@@H]3O)c(Cl)c2)c1` displayed a log distribution coefficient (logD) at 2 h, 1 µM in series [1] of 2.8.

With `OC[C@H]1O[C@H](Oc2ccc(-n3ccc4c(OCc5ccccc5)cccc43)cc2Cl)[C@@H](O)[C@@H](O)[C@@H]1O`, the logD at 2 h, 1 µM in series [1] is 2.7.

`O=[N+]([O-])c1ccc2c(ccn2-c2ccc(O[C@H]3O[C@H](CO)[C@@H](O)[C@H](O)[C@@H]3O)c(F)c2)c1` displayed a logD at 2 h, 1 µM in series [1] of 1.9.

As for `N#Cc1cnc2c(ccn2-c2ccc(O[C@H]3O[C@H](CO)[C@@H](O)[C@H](O)[C@@H]3O)c(Cl)c2)c1`, in series [1], the logD at 2 h, 1 µM stood at 1.6.

Turning to `O=[N+]([O-])c1ccc2c(c1)CCN2c1ccc(O[C@H]2O[C@H](CO)[C@@H](O)[C@H](O)[C@@H]2O)cc1`, in series [1], the logD at 2 h, 1 µM was found to be 1.9. Further, the results for the exposure AUC(0-t) at 24 h in series [7] and in series [8] were 2200 ng·h/mL and 586000 ng·h/mL, respectively.

These data come from ChEMBL document CHEMBL2062481 (J Med Chem, 2012).
